Screening data from PubChem.
Rows were chosen to be rich in hits. Some 3.3% of all compounds tested hit in one or more screens of this group.
rCAG RNA binder: r(CAG) repeat RNA binding; TO-PRO-1 dye displacement fluorescence; inhibition, % at 3 µM; hit rate 1.3% among 370,000; AID 651821;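 active = inhibition above the plate cutoff, the mean of all test compounds on that plate plus 3 SD, cut at about 35% in these data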;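 also: 0% = DMSO alone and 100% = 100 µM mitoxantrone as full dye displacement; higher means more dye released from RNA so lower well fluorescence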
ABHD4 inh: inhibitors of mouse ABHD4. purified mABHD4, FP-Rh probe fluorescence polarization. inhibition, % at 8.92 µM. hit rate 0.54% among 370,000. AID 720543;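 active = inhibition exceeding the mean over every tested compound plus 3 SD, cut at about 30% in these data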;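 also: 0% = plate median of compound wells and 100% = S159A mutant with DMSO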
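Test system: mABHD4 protein; Read-out basis: % inhibition; Incubation: 45 min + 60 min at 25 °C; Repeats: single replicate; Technique: fluorescence polarization with parallel and perpendicular emission, 525/598 nm; Compound: 8.92 µM, single dose; Benchmarks: full inhibition S159A mutant plus DMSO, zero as sample-well median.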
PRMT1 inh: PRMT1 (human) inhibition, primary screen; AID 652257; recombinant PRMT1, activity-based probe fluorescence polarization; hit rate 1.3% among 370,000; inhibition, % at 2.79 µM;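 active = inhibition above about 21% made by adding two undisclosed values, limit read from the data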
SIAE primary: human SIAE inhibition, primary screen. inhibition, % at 9.66 µM. SIAE FP-Rh probe binding, fluorescence polarization. AID 1053197. Q9HAT2. hit rate 0.69% among 370,000;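 active = inhibition above a cutoff: mean of compounds within the control limits plus 3 SD of those, cut at about 17% in these data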;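 also: 0% = plate median of compound wells and 100% = probe without SIAE protein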
Target sequence (Q9HAT2 whole entry, looked up): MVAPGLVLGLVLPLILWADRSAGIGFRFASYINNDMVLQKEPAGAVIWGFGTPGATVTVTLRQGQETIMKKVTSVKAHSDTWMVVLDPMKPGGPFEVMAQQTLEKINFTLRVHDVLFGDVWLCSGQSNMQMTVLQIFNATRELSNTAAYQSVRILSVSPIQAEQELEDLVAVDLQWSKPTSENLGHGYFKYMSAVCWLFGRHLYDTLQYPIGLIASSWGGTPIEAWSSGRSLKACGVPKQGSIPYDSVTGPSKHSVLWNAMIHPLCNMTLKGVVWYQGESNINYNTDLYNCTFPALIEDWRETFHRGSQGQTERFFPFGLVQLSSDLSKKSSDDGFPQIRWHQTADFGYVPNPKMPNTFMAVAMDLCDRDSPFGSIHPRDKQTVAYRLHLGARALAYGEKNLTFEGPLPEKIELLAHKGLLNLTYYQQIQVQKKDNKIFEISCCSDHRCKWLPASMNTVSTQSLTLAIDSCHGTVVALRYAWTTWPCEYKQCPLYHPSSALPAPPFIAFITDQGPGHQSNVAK
HTRA1 inhibitor: inhibitors of human serine peptidase HTRA1. AID 504803. hit rate 0.5% among 340,000. inhibition, % at 5.96 µM. recombinant HTRA1, FP-rhodamine activity-based probe, fluorescence polarization; in the data active = inhibition above about 36%;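 also: 0% = enzyme with DMSO and 100% = wells lacking enzyme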
HTRA1 inh conf: HTRA1 (human) inhibition, confirmation; recombinant HTRA1, FP-rhodamine activity-based probe, fluorescence polarization; hit rate 66% among 1,600; inhibition, % at 5.96 µM; shares compounds with HTRA1 inhibitor;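 active = mean inhibition over three repeats above a set limit taken from the earlier primary screen, cut at about 37% in these data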;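 also: 0% = HTRA1 with DMSO and 100% = wells lacking HTRA1; inhibitors block probe binding so polarization drops and inhibition rises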
Starred values were filed as active, the others as inactive; · = not tested or not shown; + = active, no number.

SMILES	rCAG RNA binder	ABHD4 inh	PRMT1 inh	SIAE primary	HTRA1 inhibitor	HTRA1 inh conf
Nc1cccc(Nc2nc(OC(C(F)(F)F)C(F)(F)F)nc(OC(C(F)(F)F)C(F)(F)F)n2)c1	-1	-15	7	0	38*	12
FC(F)(F)c1cnc(NNC(=S)Nc2ccccc2Cl)c(Cl)c1	3	17	-2	7	43*	33
Cc1ccc2c(=O)n3c(nc2c1)C(Cc1ccccc1)NC(=O)c1cc(Cl)ccc1-3 (stereo unspecified)	10	-16	-2	-6	·	·
Cc1ccccc1-c1cc(=O)c2c(O)cccc2o1	-2	2	-2	-5	-6	·
N#CC(C#N)=C1C=CC=CN1/C(=C\c1ccccc1)C(=O)c1cccs1	3	4	20	2	-8	·
COc1ccc2nc(NN=C(C)c3ccccn3)cc(C)c2c1	0	-13	-2	-2	55*	67*
Cc1cc2c(c(C)c1CCO)C(=O)[C@H](C)C2	0	3	-5	6	7	·
O=C(CSc1n[nH]c(-c2ccncc2)n1)c1ccccc1	0	13	2	-1	9	·
CCN(CC)c1ccc(-c2nn3c(-c4ccccc4Cl)nnc3s2)cc1	9	10	0	0	·	·
CCn1c(/C=C/c2ccc(O)c(O)c2)nc2ccccc2c1=O	14	27	4	-7	59*	112*
CCN(CC)S(=O)(=O)c1ccc(N2CCCC2)c(NC(=O)CSCc2c(C)noc2C)c1	4	4	7	-20	-4	·
O=[N+]([O-])c1cc(F)c2cccnc2c1O	3	16	3	9	55*	48*
COc1ccc2nc(Nc3nc(CSc4nc5ccccc5[nH]4)cc(=O)[nH]3)nc(C)c2c1	20	5	-3	-20	-9	·
CN(CC(=O)Nc1ccccc1Br)C(=O)c1cc([N+](=O)[O-])ccc1N1CCOCC1	2	-5	-2	-15	92*	-2
O=C(CN1C(=O)/C(=C\C=C\c2ccccc2)SC1=S)Nc1ccc(F)cc1	13	-11	0	-18	-13	·
CN(C)CCN(C(=O)c1cccs1)c1nc2cc3c(cc2s1)OCCO3	-6	7	-1	9	2	·
Cc1ccc2c(c1)c(=O)c1c3n2CCN(C(=O)CCl)C3CC1 (stereo unspecified)	22	21	10	6	48*	19
Cc1ccc2nc(-c3ccc(O)c(O)c3)cn2c1	4	14	2	12	45*	74*
CCc1ccc(S(=O)(=O)/N=C2\C=C(Nc3ccc(O)cc3)C(=O)c3ccccc32)cc1	·	·	·	·	78*	80*
CCc1ccccc1NC(=O)c1ccc([N+](=O)[O-])s1	-1	0	2	-8	4	·
O=C(N/N=C/c1cccnc1)c1cc(O)c(O)c(O)c1	4	22	14	1	45*	12
O=c1c(O)c(-c2ccc(O)c(O)c2)oc2cc(O)ccc12	13	27	4	0	39*	35
CC(C)Cn1c(=O)cc(N2CCN(c3cccc(C(F)(F)F)c3)CC2)[nH]c1=O	·	1	-1	-4	·	·
Brc1ccc(C=Nc2ccc(Nc3ccccc3)cc2)s1	·	·	·	·	73*	94*
COc1ccc(NC(=S)NC(=O)/C=C/c2cccs2)cc1	-4	-4	-2	1	-4	·
Cc1ccc(C)c(N2CCN(C(=O)CCC(=O)Nc3nnc(C(F)(F)F)s3)CC2)c1	1	7	0	0	-7	·
CCN1c2ccccc2N(C)C1(C)c1ccccc1 (stereo unspecified)	·	·	·	·	42*	8
Cc1cccc[n+]1C1C(c2ccccc2)C(C#N)=C(C(=C=[N-])C#N)NC1(O)C1CC1 (stereo unspecified)	·	·	·	·	67*	49*
COc1cccc(/C=C2\SC(=S)N(CCC(=O)NNC(=O)c3ccccc3OC)C2=O)c1	4	3	-2	5	39*	33
CC(C)c1ccc(S(=O)(=O)N2CCN(CC(=O)c3ccc(O)c(O)c3)CC2)cc1	10	21	15	7	38*	35
